Results pooled from the literature.
Lines come from different studies, so protocols differ.
CYP2D6: Cytochrome P450 2D6 (CYP2D6, Homo sapiens, UniProt P10635)

Compound	target or system	test	test system	setting	measurement	result
CCC[C@@](N)(CO)CCc1ccc(OCCCCCC(C)C)cc1	CYP2D6	enzyme activity, inhibitor			IC50	32 µM
N=c1c2c(-c3ccccc3)c(-c3ccccc3)n(Cc3ccccc3)c2ncn1[C@H]1CC[C@H](O)CC1			male beagle dog, plasma	intravenous, 0.5 mg/kg, single dose	Vd	15.9 L/kg
COC(=O)C1CCN(C(=O)c2ccc(NCc3cnc4nc(N)nc(N)c4n3)cc2)CC1	CYP2D6	enzyme activity, inhibitor, luciferase		10 µM	inhibition	-27.7%
Cc1ncc(C)n2nc(/C=C/c3nc(N4CCCC4)cc(N4CCOCC4)n3)nc12			male beagle dog, plasma	oral, 0.3 mg/kg	half-life	3.7 h
COC(=O)C1CCN(C(=O)c2ccc(N(C)Cc3cnc4nc(N)nc(N)c4n3)cc2)CC1	CYP2D6	enzyme activity, inhibitor, luciferase		10 µM	inhibition	-32.7%
C=C[C@H]1C[N@@]2CC[C@H]1C[C@@H]2[C@@H](O)c1ccnc2ccc(OC)cc12	CYP2D6	enzyme activity, inhibitor	human, liver microsomes	10 µM	inhibition	87%
O=C[C@H](C[C@@H]1CCNC1=O)NC(=O)[C@H](CC1CCCCC1)NC(=O)c1cc2ccccc2[nH]1			dog, plasma	intravenous, 8 mg/kg	AUC	14500 ng·h/mL
CN[C@@H](C)C(=O)N[C@H]1CN(C(=O)CC(C)C)CC[C@H]2CC[C@@H](C(=O)NC(c3ccccc3)c3ccccc3)N2C1=O			beagle dog, plasma	oral, 10 mg/kg	half-life	27 h
